What all share (type): functional
Holding throughout (details): read-out: IZ

The test system of assay [1] is Staphylococcus aureus. Nature of the assay: Antimicrobial activity against Staphylococcus aureus at 50 ug/ml after 24 hrs by agar diffusion method. The procedure, abridged:
(§1)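 Agar well diffusion: petri plates (9 cm) with about 9 ml nutrient agar, seeded with the test organism. Wells cut with a cork borer and loaded with test compound at 25, 50, 75 or 100 per ml; tetracycline as control. Incubated 37 °C for 24 h; average inhibition-zone diameter around wells measured (mm).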
A general note: Agar diffusion results depend on both activity and mobility in agar.

The test system of assay [2] is Proteus vulgaris. The assay is described as follows: Antimicrobial activity against Proteus vulgaris at 75 ug/ml after 24 hrs by agar diffusion method. The procedure, abridged:
as §1

Assay [3] relates to Proteus mirabilis. Nature of the assay: Antimicrobial activity against Proteus mirabilis at 75 ug/ml after 24 hrs by agar diffusion method. The method, boiled down:
as §1

Assay [4] has as its system Staphylococcus aureus. The assay is described as follows: Antimicrobial activity against Staphylococcus aureus at 75 ug/ml after 24 hrs by agar diffusion method. The method, boiled down: as §1
For assay [5], the system named is Salmonella enterica subsp. enterica serovar Typhi str. CT18. Nature of the assay: Antimicrobial activity against Salmonella typhi at 25 ug/ml after 24 hrs by agar diffusion method. The procedure, abridged: (§2)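 Agar well diffusion: about 9 ml nutrient agar in 9 cm Petri plates, seeded with the test organism. Wells cut with a cork borer and loaded with test compound at 25–100 per ml; tetracycline as control. Plates incubated 24 h at 37 °C. Read-out is the average diameter of the inhibition zone around each well, in mm.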

Assay [6] concerns Proteus mirabilis. The assay is described as follows: Antimicrobial activity against Proteus mirabilis at 25 ug/ml after 24 hrs by agar diffusion method. The procedure, abridged: as §1
For assay [7], the system named is Salmonella enterica subsp. enterica serovar Typhi str. CT18. The assay is described as follows: Antimicrobial activity against Salmonella typhi at 75 ug/ml after 24 hrs by agar diffusion method. The method, boiled down:
as §2

In assay [8] the test system is Proteus vulgaris. Nature of the assay: Antimicrobial activity against Proteus vulgaris at 50 ug/ml after 24 hrs by agar diffusion method. The method, boiled down:
as §1

In assay [9] the test system is Proteus vulgaris. The assay is described as follows: Antimicrobial activity against Proteus vulgaris at 25 ug/ml after 24 hrs by agar diffusion method. The procedure, abridged:
as §1

The subject of assay [10] is Staphylococcus aureus. Nature of the assay: Antimicrobial activity against Staphylococcus aureus at 100 ug/ml after 24 hrs by agar diffusion method. The method, boiled down: as §1
Assay [11] deals with Staphylococcus aureus. The assay is described as follows: Antimicrobial activity against Staphylococcus aureus at 25 ug/ml after 24 hrs by agar diffusion method. The method, boiled down:
as §1

The subject of assay [12] is Proteus mirabilis. The assay is described as follows: Antimicrobial activity against Proteus mirabilis at 50 ug/ml after 24 hrs by agar diffusion method. The procedure, abridged:
as §1

In assay [13] the test system is Salmonella enterica subsp. enterica serovar Typhi str. CT18. Nature of the assay: Antimicrobial activity against Salmonella typhi at 100 ug/ml after 24 hrs by agar diffusion method. The procedure, abridged: as §2
Assay [14] has the same test system. Nature of the assay: Antimicrobial activity against Salmonella typhi at 50 ug/ml after 24 hrs by agar diffusion method. The method, boiled down: as §2
The subject of assay [15] is Proteus vulgaris. The assay is described as follows: Antimicrobial activity against Proteus vulgaris at 100 ug/ml after 24 hrs by agar diffusion method. The procedure, abridged: as §1
Assay [16] has as its system Proteus mirabilis. The assay is described as follows: Antimicrobial activity against Proteus mirabilis at 100 ug/ml after 24 hrs by agar diffusion method. The method, boiled down:
as §1

Results on ten compounds are retold here after ChEMBL document CHEMBL1138567, “Regioselective synthesis and antimicrobial screening of novel ketocarbazolodispiropyrrolidine derivatives” (2009).

Turning to `CN1C[C@@H](c2ccc(Cl)cc2)[C@@]2(CCc3c([nH]c4ccccc34)C2=O)[C@]12C(=O)c1cccc3cccc2c13`, the zone of inhibition at 50 µg/mL in the assay on Staphylococcus aureus [1] turned out to be 18 mm; with Proteus vulgaris [8] it was 18 mm; in the assay with Proteus mirabilis [12] it was 16 mm; in [14], 16 mm. The zone of inhibition at 75 µg/mL came out at 24 mm with Proteus vulgaris [2], 24 mm in the assay on Proteus mirabilis [3], 22 mm in the assay with Staphylococcus aureus [4] and 21 mm in assay [7]. In addition, the zone of inhibition at 25 µg/mL in assay [5] came out at 13 mm; in the assay on Proteus mirabilis [6], 12 mm; in the assay on Proteus vulgaris [9] it was 19 mm; in the assay on Staphylococcus aureus [11] it was 14 mm. The zone of inhibition at 100 µg/mL in the assay on Staphylococcus aureus [10] is 34 mm; in assay [13] it was 31 mm; in the assay with Proteus vulgaris [15], more than 40 mm; in the assay with Proteus mirabilis [16] it was 36 mm.
For the compound `Cc1ccc([C@@H]2CN(C)[C@@]3(C(=O)Nc4ccccc43)[C@]23CCc2c([nH]c4ccccc24)C3=O)cc1`, the zone of inhibition at 50 µg/mL amounted to 13 mm in the assay with Staphylococcus aureus [1], 16 mm in the assay on Proteus vulgaris [8], 14 mm in the assay on Proteus mirabilis [12] and 12 mm in [14]. The zone of inhibition at 75 µg/mL in the assay with Proteus vulgaris [2] amounted to 18 mm; in the assay on Proteus mirabilis [3], 16 mm; in the assay on Staphylococcus aureus [4], 16 mm; in assay [7] it was 14 mm. Besides, the zone of inhibition at 25 µg/mL in assay [5] came out at 9 mm; with Proteus mirabilis [6] it was 11 mm; in the assay on Proteus vulgaris [9], 12 mm; in the assay on Staphylococcus aureus [11] it was 9 mm. Also, the zone of inhibition at 100 µg/mL in the assay with Staphylococcus aureus [10] was 20 mm; in assay [13], 16 mm; in the assay on Proteus vulgaris [15] it was 21 mm; in the assay on Proteus mirabilis [16], 18 mm.
As to `COc1ccc([C@@H]2CN(C)C3(C(=O)c4ccccc4C3=O)[C@]23CCc2c([nH]c4ccccc24)C3=O)cc1`, the zone of inhibition at 50 µg/mL in the assay with Staphylococcus aureus [1] was 13 mm; with Proteus vulgaris [8], 15 mm; in the assay with Proteus mirabilis [12], 15 mm; in assay [14] it was 11 mm. For the same compound, the zone of inhibition at 75 µg/mL was 16 mm in the assay with Proteus vulgaris [2], 17 mm with Proteus mirabilis [3], 15 mm in the assay on Staphylococcus aureus [4] and 16 mm in [7]. The zone of inhibition at 25 µg/mL with Proteus mirabilis [6] was 13 mm; in the assay on Proteus vulgaris [9], 13 mm; in the assay on Staphylococcus aureus [11], 9 mm. Further, the zone of inhibition at 100 µg/mL in the assay with Staphylococcus aureus [10] was found to be 20 mm; in assay [13] it was 21 mm; in the assay on Proteus vulgaris [15], 21 mm; with Proteus mirabilis [16], 20 mm.
Take `CN1C[C@@H](c2ccccc2)[C@@]2(CCc3c([nH]c4ccccc34)C2=O)C12C(=O)c1ccccc1C2=O`: the zone of inhibition at 50 µg/mL with Staphylococcus aureus [1] came out at 14 mm; in the assay on Proteus vulgaris [8] it was 15 mm; with Proteus mirabilis [12] it was 9 mm; in assay [14], 13 mm. Also, the zone of inhibition at 75 µg/mL in the assay on Proteus vulgaris [2] amounted to 18 mm; in the assay on Proteus mirabilis [3], 13 mm; in the assay on Staphylococcus aureus [4], 16 mm; in assay [7], 14 mm. In addition, the zone of inhibition at 25 µg/mL in assay [5] amounted to 9 mm; in the assay on Proteus vulgaris [9], 11 mm. Besides, the zone of inhibition at 100 µg/mL is 20 mm in the assay with Staphylococcus aureus [10], 18 mm in assay [13], 21 mm in the assay with Proteus vulgaris [15] and 15 mm in the assay with Proteus mirabilis [16].
Regarding `CN1C[C@@H](c2ccc(Cl)cc2)[C@@]2(CCc3c([nH]c4ccccc34)C2=O)C12C(=O)c1ccccc1C2=O`, the zone of inhibition at 50 µg/mL with Staphylococcus aureus [1] was 11 mm; in the assay with Proteus vulgaris [8], 14 mm; with Proteus mirabilis [12] it was 9 mm; in assay [14] it was 13 mm. The zone of inhibition at 75 µg/mL turned out to be 18 mm with Proteus vulgaris [2], 14 mm in the assay on Proteus mirabilis [3], 16 mm in the assay on Staphylococcus aureus [4] and 16 mm in assay [7]. Moreover, the zone of inhibition at 25 µg/mL (in assay [5]; in the assay with Staphylococcus aureus [11]) was 9 mm each time. In addition, the zone of inhibition at 100 µg/mL with Staphylococcus aureus [10] came out at 19 mm; in assay [13], 19 mm; in the assay on Proteus vulgaris [15], 24 mm; in the assay with Proteus mirabilis [16] it was 23 mm.
For the compound `CN1C[C@@H](c2ccccc2)[C@@]2(CCc3c([nH]c4ccccc34)C2=O)[C@]12C(=O)c1cccc3cccc2c13`, the zone of inhibition at 50 µg/mL in the assay on Staphylococcus aureus [1] worked out at 19 mm; in the assay on Proteus vulgaris [8], 14 mm; in the assay with Proteus mirabilis [12], 13 mm; in assay [14], 14 mm. The zone of inhibition at 75 µg/mL in the assay on Proteus vulgaris [2] came out at 18 mm; in the assay on Proteus mirabilis [3] it was 22 mm; with Staphylococcus aureus [4] it was 21 mm; in [7], 20 mm. Besides, the zone of inhibition at 25 µg/mL came to 11 mm in assay [5], 11 mm with Proteus mirabilis [6] and 14 mm with Staphylococcus aureus [11]. Moreover, the zone of inhibition at 100 µg/mL was 26 mm in the assay on Staphylococcus aureus [10], 28 mm in assay [13], 21 mm in the assay on Proteus vulgaris [15] and 32 mm in the assay with Proteus mirabilis [16].
Turning to `Cc1ccc([C@@H]2CN(C)C3(C(=O)c4ccccc4C3=O)[C@]23CCc2c([nH]c4ccccc24)C3=O)cc1`, the zone of inhibition at 50 µg/mL in the assay with Staphylococcus aureus [1] came to 14 mm; in the assay on Proteus mirabilis [12], 11 mm; in assay [14], 9 mm. The zone of inhibition at 75 µg/mL with Proteus vulgaris [2] came out at 9 mm; with Proteus mirabilis [3] it was 14 mm; in the assay on Staphylococcus aureus [4], 18 mm; in [7], 14 mm. The zone of inhibition at 25 µg/mL in the assay with Proteus mirabilis [6] and with Staphylococcus aureus [11] was 9 mm each time. The zone of inhibition at 100 µg/mL was found to be 21 mm with Staphylococcus aureus [10], 16 mm in assay [13], 12 mm in the assay with Proteus vulgaris [15] and 18 mm in the assay with Proteus mirabilis [16].
In the case of `CN1C[C@@H](c2ccc(Br)cc2)[C@@]2(CCc3c([nH]c4ccccc34)C2=O)[C@]12C(=O)Nc1ccccc12`, the zone of inhibition at 50 µg/mL came to 15 mm with Staphylococcus aureus [1], 14 mm with Proteus vulgaris [8], 14 mm in the assay on Proteus mirabilis [12] and 9 mm in assay [14]. The zone of inhibition at 75 µg/mL with Proteus vulgaris [2] was determined as 18 mm; in the assay on Proteus mirabilis [3], 16 mm; in the assay on Staphylococcus aureus [4], 18 mm; in assay [7], 13 mm. Moreover, the zone of inhibition at 25 µg/mL in the assay on Proteus mirabilis [6], in the assay with Proteus vulgaris [9] and with Staphylococcus aureus [11] was 11 mm in each case. Moreover, the zone of inhibition at 100 µg/mL with Staphylococcus aureus [10] was 22 mm; in [13], 16 mm; in the assay with Proteus vulgaris [15], 21 mm; in the assay on Proteus mirabilis [16], 18 mm.
For `CN1C[C@@H](c2ccc([N+](=O)[O-])cc2)[C@@]2(CCc3c([nH]c4ccccc34)C2=O)[C@]12C(=O)Nc1ccccc12`, the zone of inhibition at 50 µg/mL with Staphylococcus aureus [1] worked out at 11 mm; with Proteus vulgaris [8] it was 13 mm; in the assay on Proteus mirabilis [12] it was 13 mm; in [14], 16 mm. The zone of inhibition at 75 µg/mL in the assay on Proteus vulgaris [2] is 18 mm; in the assay with Proteus mirabilis [3] it was 16 mm; in the assay on Staphylococcus aureus [4] it was 14 mm; in assay [7] it was 18 mm. The results for the zone of inhibition at 25 µg/mL (in assay [5]; in the assay on Proteus mirabilis [6]; in the assay with Proteus vulgaris [9]) were 9 mm, 12 mm and 9 mm, respectively. For the same compound, the zone of inhibition at 100 µg/mL with Staphylococcus aureus [10] came to 20 mm; in assay [13] it was 22 mm; with Proteus vulgaris [15], 22 mm; in the assay with Proteus mirabilis [16], 20 mm.
For the compound `CN1C[C@@H](c2ccc(Br)cc2)[C@@]2(CCc3c([nH]c4ccccc34)C2=O)C12C(=O)c1ccccc1C2=O`, the zone of inhibition at 50 µg/mL in the assay on Staphylococcus aureus [1] was determined as 12 mm; in the assay on Proteus vulgaris [8], 13 mm; in the assay on Proteus mirabilis [12], 11 mm; in assay [14], 9 mm. In addition, the zone of inhibition at 75 µg/mL turned out to be 16 mm in the assay with Proteus vulgaris [2], 14 mm in the assay with Proteus mirabilis [3], 19 mm in the assay on Staphylococcus aureus [4] and 18 mm in [7]. The zone of inhibition at 25 µg/mL in the assay on Proteus mirabilis [6] and in the assay on Proteus vulgaris [9] was 9 mm in each case. The zone of inhibition at 100 µg/mL in the assay with Staphylococcus aureus [10] was 21 mm; in assay [13], 19 mm; in the assay on Proteus vulgaris [15] it was 18 mm; in the assay on Proteus mirabilis [16], 16 mm.
